This passage reports Absorbance, Compound remaining and IC50 results from ChEMBL document CHEMBL1145922, “1,2-benzisoxazole phosphorodiamidates as novel anticancer prodrugs requiring bioreductive activation” (J Med Chem, 2003).

In general, IC50 refers to the midpoint of a concentration-inhibition curve. Read a high IC50 as lower potency.

The species named for assay [1] is Rattus norvegicus. The experiment in a line: Alkylating Activity after incubation for 30 minutes in rat liver in Hypoxic condition in absence of NADPH. It is filed as functional, organism-based. An outline of the steps: (§1)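 Phenobarbital-induced rat liver S-9 fraction (17.9 or 18.2 mg/mL protein), substrate 2.5 mM final (added in methanol/water 50:50), NADPH 5 mM or no cofactor, 30 min at 37 °C. Hypoxic samples purged with nitrogen 15–20 min in sealed vials. Stopped with ice-cold methanol, proteins removed; alkylating activity by NBP assay, absorbance at 542 nm, mean of two experiments.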

The species named for assay [2] is Rattus norvegicus. The assay can be described thus: Alkylating Activity after incubation for 30 minutes in rat liver in Hypoxic condition in presence of NADPH. Type of assay: functional, organism-based. An outline of the steps: as §1
The species named for assay [3] is Rattus norvegicus. The assay can be described thus: Metabolic stability after incubation for 30 minutes in rat liver in oxic condition in absence of NADPH. It is filed as functional. An outline of the steps:
(§2)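 Phenobarbital-induced rat liver S-9 fraction, substrate 2.5 mM final, with 5 mM NADPH or no cofactor, 30 min at 37 °C, oxic or nitrogen-purged (hypoxic). Quenched with ice-cold methanol and centrifuged; supernatant analysed by TLC densitometry (ethyl acetate/ethanol eluent) for unchanged parent, reported as % remaining, mean ± SD of three experiments.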

The species named for assay [4] is Rattus norvegicus. The assay can be described thus: Metabolic stability after incubation for 30 minutes in rat liver in hypoxic condition in absence of NADPH. Type of assay: functional. An outline of the steps: as §2
For assay [5], the species on record is Rattus norvegicus. The experiment in a line: Metabolic stability after incubation for 30 minutes in rat liver in oxic condition in presence of NADPH. It is filed as functional. An outline of the steps: as §2
For assay [6], the species on record is Rattus norvegicus. The experiment in a line: Metabolic stability after incubation for 30 minutes in rat liver in hypoxic condition in presence of NADPH. It is filed as functional. The method in brief:
as §2

Assay [7] is filed under the species Rattus norvegicus. The experiment in a line: Alkylating Activity after incubation for 30 minutes in rat liver in oxic condition in presence of NADPH. Type of assay: functional, organism-based. An outline of the steps: as §1
For another assay, the system named is V79. The experiment in a line: In vitro cytotoxicity against Chinese hamster lung (V-79 cells) fibroblast determined using sulforhodamine B (SRB) assay. The settings on record: Cricetulus griseus. Type of assay: functional, cell-based. An outline of the steps:
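V-79 Chinese hamster lung fibroblasts, about 15×10^3 cells/well, preincubated 24 h, then drug at eight concentrations for 48 h, aerobic. Fixed with cold TCA, stained with 0.4% SRB, dye solubilized in 10 mM Tris, read at 564 nm. % growth versus untreated control; first-order decay fit gives IC50. Triplicates, three experiments, mean ± SD.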
In general terms: Sulforhodamine B stains cellular protein and so reports cell mass.

The species entered for assay [8] is Rattus norvegicus. The assay can be described thus: Alkylating Activity after incubation for 30 minutes in rat liver in oxic condition in absence of NADPH. Type of assay: functional, organism-based. An outline of the steps: as §1

A value given as a limit tells only on which side of the number the result lay.

Turning to `COc1ccc2c(CCOP(N)(=O)N(CCCl)CCCl)noc2c1` (stereo unspecified), the Absorbance in the assay filed under Rattus norvegicus [1] stood at 0.42; in the assay listed under Rattus norvegicus [2] it was 2.35; in the assay listed under Rattus norvegicus [7] it was 2.31; in the assay listed under Rattus norvegicus [8], 0.32. Besides, the Compound remaining in the assay listed under Rattus norvegicus [3] is listed as 78%; in the assay listed under Rattus norvegicus [4] it was 79%; in the assay listed under Rattus norvegicus [5], 46%; in the assay listed under Rattus norvegicus [6], 45%. Besides, half-maximal inhibition with V79 (IC50) was put at 241 µM.

As to `NP(=O)(OCCc1noc2ccccc12)N(CCCl)CCCl` (stereo unspecified), the Absorbance turned out to be 0.38 in the assay listed under Rattus norvegicus [1], 2.02 in the assay listed under Rattus norvegicus [2], 1.97 in the assay filed under Rattus norvegicus [7] and 0.26 in the assay listed under Rattus norvegicus [8]. The Compound remaining in the assay filed under Rattus norvegicus [3] was determined as 97%; in the assay filed under Rattus norvegicus [4] it was 98%; in the assay listed under Rattus norvegicus [5] it was 33%; in the assay filed under Rattus norvegicus [6], 34%. Moreover, the 50% inhibitory concentration (IC50) with V79 stood at 411 µM.

`NP(=O)(OCCc1noc2ccc([N+](=O)[O-])cc12)N(CCCl)CCCl` (stereo unspecified): the Absorbance turned out to be 0.85 in the assay filed under Rattus norvegicus [1] and 2.23 in the assay listed under Rattus norvegicus [2]. Also, the Compound remaining in the assay filed under Rattus norvegicus [3] was 79%; in the assay filed under Rattus norvegicus [4], 76%; in the assay listed under Rattus norvegicus [5], 1%; in the assay filed under Rattus norvegicus [6], 1%. Besides, half-maximal inhibition in the assay on V79 (IC50) required 311 µM.

`CCc1noc2ccccc12` had an IC50 with V79 of more than 2000 µM.
